The subject of experiment [1] is HeLa. The experiment in a line: Induction of interphase microtubule depolymerization in human HeLa cells at 30 nM after 24 hrs by Hoechst 33258 dye-based fluorescence microscopy. The experiment is classed as cell-based.
In experiment [2] the test system is Tubulin (Capra hircus). The experiment in a line: Inhibition of goat brain microtubule GTPase activity using GTP as substrate assessed as reduction of inorganic phosphate release at 2 uM incubated for 10 mins prior to substrate addition measured after 10 mins by ammonium molybdate malachite green assay relative to control.
In experiment [3] the test system is MCF7. Put plainly: Cytotoxicity against human MCF7 cells after 24 to 48 hrs by trypan blue assay. The class given is functional, cell-based. The essentials: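 Cells were seeded at 1 × 10^5 cells/mL, grown 24 h at 37 °C in 5% CO2, then given vehicle (0.1% DMSO) or 1–80 nM for a further 24 or 48 h. Attached plus floating cells were counted after trypan blue staining. Percent inhibition was plotted against concentration to give IC50. Average of three independent experiments.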

Experiment [4] relates to HeLa. Put plainly: Antimitotic activity in human HeLa cells assessed as increase in phosphohistone H3 (Ser10) positive cell population at 15 nM after 24 hrs by fluorescence microscopic analysis (reference value: 3 +/- 0.3 %). The class given is functional.
In experiment [5] the test system is Tubulin (Capra hircus). The experiment in a line: Inhibition of goat brain microtubule GTPase activity using GTP as substrate assessed as reduction of inorganic phosphate release at 5 uM incubated for 10 mins prior to substrate addition measured after 10 mins by ammonium molybdate malachite green assay relative to control.
The test system of experiment [6] is HeLa. Put plainly: Induction of mitotic microtubule depolymerization in human HeLa cells assessed as multipolar spindle formation at 30 nM after 24 hrs by Hoechst 33258 dye-based fluorescence microscopy. The experiment is classed as cell-based.
Experiment [7] relates to HeLa. Put plainly: Inhibition of microtubule-kinetochore attachment in human HeLa cells assessed as BubR1 accumulation at kinetochoric region at 15 to 45 nM after 24 hrs by Hoechst 33258 dye-based Hec1 staining assay. The class given is cell-based.
Experiment [8] has as its system MCF7. The experiment in a line: Inhibition of microtubule (unknown origin) dynamics in GFP-tubulin transfected human MCF7 cells assessed as microtubule growth time at 15 nM by confocal laser scanning microscopy (reference value: 0.9 +/- 0.1 min). The experiment is classed as cell-based. The gist of the method: (§1)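 EGFP-tubulin-transfected MCF-7 cells grown in EMEM with 10% FBS at 37 °C in 5% CO2, exposed to 15 nM compound (DMSO vehicle) or vehicle. Individual microtubules were followed by time-lapse confocal laser scanning microscopy and life-history traces were recorded. Kinetic parameters were derived from these traces, 20 microtubules per condition. Significance was tested by one-way ANOVA.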

The test system of experiment [9] is HeLa. Put plainly: Induction of apoptosis in human HeLa cells assessed as mid apoptotic cells at 7 to 15 nM after 24 hrs by annexin V/propidium iodide staining-based FACS flow cytometry. The class given is functional, cell-based. The gist of the method: (§2)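 HeLa cells were grown with vehicle (0.1% DMSO) or 7, 15 and 30 nM for 24 h and stained with an annexin V/propidium iodide kit. Stage was scored as annexin V-positive with weak PI (early/mid) or positive for both (late).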
In general terms: Flow cytometry measures light scatter and fluorescence of single cells or particles in a stream.

For experiment [10], the system named is HeLa. The experiment in a line: Inhibition of mitosis in human HeLa cells assessed as mitotic index ratio at 15 nM after 24 hrs by Hoechst 33258 DNA staining assay (reference value: 3.2). The class given is functional. The essentials:
(§3)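 HeLa cells were treated with vehicle or 7, 15 or 30 nM compound for 24 or 48 h. DNA was stained with Hoechst 33258, and mitotic cells were counted by fluorescence microscopy to give the mitotic index, compared against vehicle-treated cells.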

Experiment [11] relates to HeLa. Put plainly: Induction of mitotic microtubule depolymerization in human HeLa cells at 30 nM after 24 hrs by Hoechst 33258 dye-based fluorescence microscopy. The class given is cell-based.
In experiment [12] the test system is HeLa. Put plainly: Inhibition of mitosis in human HeLa cells assessed as mitotic index ratio at 7 nM after 48 hrs by Hoechst 33258 DNA staining assay (reference value: 3). The experiment is classed as functional. The gist of the method:
as §3

Experiment [13] has as its system HeLa. Put plainly: Inhibition of microtubule-kinetochore attachment in human HeLa cells assessed as Mad2 accumulation at kinetochoric region at 15 to 45 nM after 24 hrs by Hoechst 33258 dye-based Hec1 staining assay. The experiment is classed as cell-based.
Experiment [14] concerns HeLa. The experiment in a line: Induction of apoptosis in human HeLa cells assessed as caspase-3 activation at 30 nM after 24 hrs by Western blot analysis. The experiment is classed as functional, cell-based. The essentials: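 HeLa cells were treated with vehicle or 30 nM for 24 h and washed twice in PBS. Lysates were Western blotted with antibodies to JNK1, phospho-JNK, procaspase-3 and PARP.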
For orientation: Immunoblotting shows a protein as a band on a membrane.

Experiment [15] concerns HeLa. The experiment in a line: Induction of interphase microtubule depolymerization in human HeLa cells at 7 nM after 24 hrs by Hoechst 33258 dye-based fluorescence microscopy relative to control. The experiment is classed as cell-based.
Experiment [16] is filed under the species Homo sapiens. Put plainly: Inhibition of microtubule (unknown origin) assembly at 5 uM incubated for 15 mins prior to GTP addition measured for 30 mins by 90 degree light scattering-based fluorescence spectrophotometric method. The gist of the method:
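MAP-rich tubulin (1 mg/mL) was preincubated with 1, 3, 5 or 10 μM in PEM buffer (25 mM Pipes pH 6.8, 3 mM MgCl2, 1 mM EGTA) for 15 min on ice. GTP (1 mM) was then added and assembly monitored by 90° light scattering at 400 nm for 30 min at 37 °C.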

Experiment [17] deals with MCF7. The experiment in a line: Inhibition of microtubule (unknown origin) dynamics in GFP-tubulin transfected human MCF7 cells assessed as microtubule pause time at 15 nM by confocal laser scanning microscopy (reference value: 35 +/- 8 %). The class given is cell-based. Further details: scale not given: the % may be the effect or the level left. The gist of the method:
as §1

The test system of experiment [18] is MCF7. The experiment in a line: Inhibition of microtubule (unknown origin) dynamics in GFP-tubulin transfected human MCF7 cells assessed as microtubule rescue events at 15 nM by confocal laser scanning microscopy (reference value: 10 +/- 2 events/min). The experiment is classed as cell-based. The essentials:
as §1

For a further experiment, the species on record is Capra hircus. The experiment in a line: Inhibition of goat brain tubulin polymerization at 5 uM incubated for 20 mins prior to GTP addition measured for 30 mins by 90 degree light scattering-based fluorescence spectrophotometric method. The gist of the method:
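Goat brain tubulin (10 μM) was preincubated with compound (5 μM; or 1, 5, 7, 10 μM) in 1 M monosodium glutamate, 3 mM MgCl2, 1 mM EGTA, 25 mM Pipes pH 6.8 on ice for 20 min. GTP (1 mM) was then added and assembly followed by 90° light scattering at 400 nm for 30 min at 37 °C. Experiment run twice.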

The test system of experiment [19] is HeLa. Put plainly: Induction of apoptosis in human HeLa cells assessed as apoptotic cells at 35 nM after 10 hrs by annexin V-FITC/propidium iodide staining-based FACS analysis. The class given is functional. The essentials: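 HeLa cells were exposed to 35 nM for 10 or 24 h, stained with annexin V and propidium iodide using a kit, and apoptotic cells were quantified by FACS. Nocodazole (700 nM) served as comparator.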

The species entered for experiment [20] is Homo sapiens. Put plainly: Inhibition of microtubule (unknown origin) assembly at 5 uM after 20 mins by transmission electron microscopy. The essentials:
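Goat brain tubulin (10 μM) was preincubated with 5 or 10 μM on ice for 20 min, then polymerized with 1 mM GTP at 37 °C in glutamate assembly buffer. Polymers were fixed in 0.5% glutaraldehyde, negatively stained with 2% uranyl acetate, and imaged by transmission EM.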

Experiment [21] concerns MCF7. Put plainly: Inhibition of microtubule (unknown origin) dynamics in GFP-tubulin transfected human MCF7 cells assessed as increase in microtubule rescue frequency at 15 nM by confocal laser scanning microscopy relative to control. The class given is cell-based. The gist of the method:
as §1

Experiment [22] concerns HeLa. The experiment in a line: Induction of apoptosis in human HeLa cells assessed as early apoptotic cells at 7 to 15 nM after 24 hrs by annexin V/propidium iodide staining-based FACS flow cytometry. The experiment is classed as functional, cell-based. The gist of the method: as §2

Structures are written as SMILES. Activity calls are given as the source filed them. The calls are words filed in the database; no cut-off is given here.

The values below come from ChEMBL document CHEMBL2331364, “A synthetic dolastatin 10 analogue suppresses microtubule dynamics, inhibits cell proliferation, and induces apoptotic cell death” (J Med Chem, 2013).

One may read the inhibition as the share of the control response that was lost under treatment. The term IC50 denotes the concentration at which inhibition is half-maximal. As for `CC[C@H](C)[C@@H]([C@@H](CC(=O)NC[C@H]1O[C@H](C(=O)NCCc2ccccc2)[C@@H](OC)[C@@H]1OC)OC)N(C)C(=O)[C@@H](NC(=O)[C@@H](NC)C(C)C)C(C)C`, the result with HeLa [1], in the experiment on HeLa [6], in the experiment with HeLa [7], in the experiment with HeLa [9], in the experiment with HeLa [11] and with HeLa [13] was Active. The outcome with HeLa [14] and in the experiment on HeLa [22] was Active. The inhibition with Tubulin (Capra hircus) [2] was 17%; in the experiment on Tubulin (Capra hircus) [5], 42%; in the experiment listed under Homo sapiens [16] it was 48%; in the experiment listed under Capra hircus it was 37%; with MCF7 [21] it was 40%. Also, in the experiment on MCF7 [3], 0.015 µM corresponded to half-maximal inhibition (IC50). The Activity was 11% with HeLa [4], 59% with MCF7 [17], 12 min⁻¹ in the experiment on MCF7 [18] and 22.4% in the experiment on HeLa [19]. For the same compound, the TIME in the experiment on MCF7 [8] is 0.00833 h. In addition, the Ratio is 9 in the experiment on HeLa [10] and 7.5 with HeLa [12]. Moreover, the result with HeLa [15] was inactive. In addition, the inhibition result in the experiment listed under Homo sapiens [20] was “Active”.
